RGS4 block: RGS4 inhibitors, primary screen, cell-based, HEK293 M3R inducible RGS4, calcium flux. Regulator of G-protein signaling 4 (Homo sapiens), P49798. Fluo-4 calcium flux; stronger effect = higher value; triggered by carbachol at its EC20. B-score at 10 µM. 0.45% of 310,000 active. AID 463165, 2010;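 active = B-score, a plate-corrected calcium signal, over three deviations above library mean, with baseline fluorescence within five deviations of library mean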;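 note: RGS4 expression induced by doxycycline in cells with stable M3 receptor; B-score is computed from the integrated fluorescence ratio over baseline after carbachol; higher B-score means a larger calcium signal and so more RGS4 inhibition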
MrgX1 agonist: agonists of human MrgX1 receptor, primary screen, HEK293 cells, Fluo-4 calcium flux | 0.44% of 310,000 active | Fluo-4 calcium fluorescence, agonist mode; stronger effect = higher value | Mas-related G-protein coupled receptor member X1 (Homo sapiens), Q96LB2 | B-score at 10 µM;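 active = calcium response B-score plate-corrected fluorescence ratio at least 3 library SD, with starting fluorescence B-score inside 5 SD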
Target sequence (Q96LB2 whole entry, looked up): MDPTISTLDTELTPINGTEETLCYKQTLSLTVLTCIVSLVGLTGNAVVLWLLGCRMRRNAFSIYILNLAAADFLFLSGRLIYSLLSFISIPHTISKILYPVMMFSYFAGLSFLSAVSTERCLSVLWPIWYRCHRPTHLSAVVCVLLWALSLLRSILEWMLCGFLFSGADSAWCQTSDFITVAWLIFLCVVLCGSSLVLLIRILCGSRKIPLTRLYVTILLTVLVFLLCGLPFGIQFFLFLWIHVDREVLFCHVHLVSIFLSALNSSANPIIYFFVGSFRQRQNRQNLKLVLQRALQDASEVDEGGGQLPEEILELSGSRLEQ
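Test system: Stable human MrgX1 HEK293 cell line | Schedule: Overnight plating before 1 h dye loading | Read-out basis: Baseline-normalised fluorescence change ratio, B-scored | Detection: Kinetic calcium dye fluorescence, Fluo-4 NW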
MrgX1 antag: antagonists of human MrgX1 receptor, primary screen, HEK293 cells, Fluo-4 calcium flux; Mas-related G-protein coupled receptor member X1 (Homo sapiens), Q96LB2; BAM8-22 antagonism; stronger effect = lower value; B-score at 10 µM; 1.3% of 310,000 active; AID 588676, 2011;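 active = calcium-response B-score plate-corrected more than 3 library SD below zero, starting fluorescence within 5 deviations, no agonist response on first addition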;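 note: peak minus trough fluorescence over baseline after final BAM8-22 challenge near maximal dose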
MrgX1 PAM: positive allosteric modulators of MrgX1, primary screen, HEK293 cells, Fluo-4 calcium flux | B-score at 10 µM | Mas-related G-protein coupled receptor member X1 (Homo sapiens), Q96LB2 | AID 588675, 2011 | FDSS; stronger effect = higher value | 0.63% of 310,000 active;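 active = plate-corrected calcium response at least 3 library SD above typical, normal starting fluorescence, not activating the receptor alone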;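 note: compound read alongside a low EC10 to EC30 dose of BAM8-22 agonist; peak minus trough fluorescence over baseline measured at the second addition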
RGS4 act: RGS4 potentiators or activators, primary screen, cell-based, HEK293 M3R inducible RGS4, calcium flux | carbachol calcium flux Fluo4; stronger effect = lower value | B-score at 10 µM | 0.92% of 310,000 active | AID 463111, 2010;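 active = B-score of the integrated calcium signal more than 4 SD below the library mean, with starting fluorescence not abnormally high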;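 note: negative B-score means reduced calcium response which marks RGS4 activation or potentiation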
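test system = HEK293 cells with stable M3R and inducible RGS4 | schedule = recording 10 s baseline at 1 Hz, 100 s post-agonist | technique = Fluo4-AM (2 µM) calcium-flux fluorescence, kinetic read | measure = Agonist-evoked peak-minus-minimum fluorescence over baseline, integrated ratio, B score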
RGS4 block valid: enhanced carbachol calcium response, M3R/RGS4 cells, RGS4 inhibitor project, cell-based, validation screen, HEK293 M3R/RGS4, calcium flux; shares compounds with RGS4 block; carbachol calcium Fluo-4 fluorescence; carbachol added at its EC20; 0 = buffer wells, 100 = carbachol control; calcium response, % at 10 µM; 65% of 1,700 active; AID 492999, 2010;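 active = duplicate-averaged calcium response above the buffer-only control mean plus 5 SD of those controls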;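 note: integrated fluorescence ratio F max minus min over baseline F0; higher response in RGS4-induced cells means RGS4 inhibition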
M3R Ca ctr: carbachol calcium response in non-induced M3R cells, confirmation, counter-screen for RGS4 inhibitor project, cell-based, HEK293 M3R | activity (percent), % at 10 µM | carbachol calcium Fluo-4; submaximal (EC20) carbachol stimulus; buffer wells 0%, carbachol control wells 100% | shares compounds with RGS4 block | 20% of 1,900 active; call rule not given here;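 note: RGS4 induction absent so cells express M3R without RGS4; higher means more calcium signal and flags a non-specific hit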
RGS4 inh ctr2: second counter-screen for RGS4 inhibitors: non-induced cells without carbachol; 22% of 1,900 active; HEK293 M3R/RGS4 non-induced, Fluo-4 calcium, no carbachol; normalised: buffer wells 0%, carbachol wells 100%; calcium response (agonist-mode artifact), % at 10 µM; shares compounds with RGS4 block;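 active = duplicate-averaged calcium rise in uninduced cells above buffer wells' mean plus 5 SD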
An asterisk follows results filed as active; i = inactive; . = no result shown. An excerpt weighted towards active compounds, which were near 3.5% of everything screened.

SMILES | RGS4 block | MrgX1 agonist | MrgX1 antag | MrgX1 PAM | RGS4 act | RGS4 block valid | M3R Ca ctr | RGS4 inh ctr2
O=C(Nc1cccc(N2C(=O)C=CC2=O)c1)c1cccs1 | 21* | 35* | i | i | i | 33%* | i | 48%*
COc1ccc2cc(C3C(C#N)=C(N)OC(C)=C3C(C)=O)c(Cl)nc2c1 (stereo not drawn) | 5.6* | i | i | i | i | 32%* | i | i
COc1cc(C=C(C(C)=O)C(C)=O)ccc1O | 5.4* | i | i | i | i | 6.0%* | i | i
CCOC(=O)c1ccccc1NC(=O)c1cn(-c2ccc(C)c(C)c2)c(=O)c2ccccc12 | i | i | i | i | i | . | . | .
O=C(NNC(=S)NC(=O)c1ccccc1[N+](=O)[O-])c1ccccc1O | i | i | i | i | i | . | . | .
COc1cccc(CNC(=O)CCc2nc3cc(S(=O)(=O)N4CCOCC4)ccc3n2C)c1 | i | i | i | i | i | . | . | .
C/C(=N\N=C1\NC(=O)C(CC(=O)Nc2ccc(C)c(Cl)c2)S1)C(C)(C)C (stereo not drawn) | 7.5* | i | i | i | i | 70%* | i | i
COC(=O)c1sc(NC(=O)C(C)C)c(C(=O)OC)c1C | i | i | i | i | i | . | . | .
O=C(Cc1ccc(F)cc1)Nc1nc(-c2ccc(F)c(F)c2)cs1 | i | i | i | i | i | . | . | .
O=C(O)c1ccc(Cn2cc(/C=C\[N+](=O)[O-])c3ccccc32)o1 | i | i | i | i | i | i | i | i
Cc1noc(NS(=O)(=O)c2ccc(N/C=C\C(=O)c3ccncc3)cc2)c1C | i | i | i | i | i | . | i | i
COC(=O)c1ccc(C)c(NC(=O)C(CCSC)NC(=O)c2cc(OC)c(OC)c(OC)c2)c1 (stereo not drawn) | i | i | i | i | i | . | . | .
CCOC(=O)c1sc(=NC(=O)CCSc2ccccc2)n(C)c1C | i | i | i | i | i | . | . | .
Cc1ccc(Nc2nc(N)nc(CCl)n2)cc1 | 4.7* | i | i | i | i | 7.0%* | i | i
COc1cc(C2C(C#N)=C(N)Oc3cc(O)ccc32)cc2c1OCO2 (stereo not drawn) | 12* | i | i | i | i | 29%* | i | i
CCOc1cccc(-c2c(C(=O)N/N=C/c3sccc3C)nnn2-c2nonc2N)c1 | i | i | i | i | i | . | i | i
C=CCNC(=S)N1CCN(C2CCCCC2)CC1 | i | i | i | i | i | . | . | .
Cc1ccc(-c2csc(NC(=O)c3ccco3)n2)cc1C | 25* | i | i | i | i | 56%* | 34%* | i
NC(=O)C1CCN(c2ncnc3c(-c4ccccc4)nsc23)CC1 | i | i | i | i | i | . | . | .
COc1ccccc1CC(=O)N(Cc1ccccc1)c1cccc(C)c1 | i | i | i | i | i | . | . | .

Assay outcomes (PubChem BioAssay)
